In ChEMBL document CHEMBL1138245, “Discovery of N1-(6-chloroimidazo[2,1-b][1,3]thiazole-5-sulfonyl)tryptamine as a potent, selective, and orally active 5-HT(6) receptor agonist” (J Med Chem, 2007):
The source made the active and inactive calls. The calls are words filed in the database; no cut-off is given here.

Key:
[1] = molecular target: Beta-2 adrenergic receptor (Homo sapiens) (UniProt P07550); experiment: Displacement of radio ligand from beta-2 adrenergic receptor at 10 nM
[2] = Drug level in Sprague-Dawley rat plasma at 3 mg/kg, ip after 0.25 hr; assay type: ADME, organism-based; design: dose 3 mg/kg, route intraperitoneal
Method in brief: (§1)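 Rats given a single 3 mg/kg ip or 100 mg/kg oral dose; plasma and brain concentrations measured over time to assess brain/plasma ratio.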

[3] = Drug level in Sprague-Dawley rat plasma at 3 mg/kg, ip after 2 hrs; assay type: ADME, organism-based; design: dose 3 mg/kg, route intraperitoneal; method in brief: as §1
[4] = molecular target: 5-hydroxytryptamine receptor 2B (Homo sapiens, UniProt P41595); experiment: Inhibition of human 5HT2B receptor expressed in CHO cells; assay type: cell-based
[5] = molecular target: 5-hydroxytryptamine receptor 7 (Homo sapiens, UniProt P34969); experiment: Displacement of [3H]LSD from human 5HT7 receptor expressed in CHO cells; assay type: cell-based
Method in brief: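 Human 5-HT₇ clone stably expressed in CHO cells; binding measured by [³H]LSD displacement; Ki determined in triplicate.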

[6] = molecular target: T1, 5-hydroxytryptamine receptor 3A (Homo sapiens) (UniProt P46098); experiment: Inhibition of human 5HT3 receptor expressed in CHO cells at 100 nM; assay type: cell-based
T1 sequence (whole entry): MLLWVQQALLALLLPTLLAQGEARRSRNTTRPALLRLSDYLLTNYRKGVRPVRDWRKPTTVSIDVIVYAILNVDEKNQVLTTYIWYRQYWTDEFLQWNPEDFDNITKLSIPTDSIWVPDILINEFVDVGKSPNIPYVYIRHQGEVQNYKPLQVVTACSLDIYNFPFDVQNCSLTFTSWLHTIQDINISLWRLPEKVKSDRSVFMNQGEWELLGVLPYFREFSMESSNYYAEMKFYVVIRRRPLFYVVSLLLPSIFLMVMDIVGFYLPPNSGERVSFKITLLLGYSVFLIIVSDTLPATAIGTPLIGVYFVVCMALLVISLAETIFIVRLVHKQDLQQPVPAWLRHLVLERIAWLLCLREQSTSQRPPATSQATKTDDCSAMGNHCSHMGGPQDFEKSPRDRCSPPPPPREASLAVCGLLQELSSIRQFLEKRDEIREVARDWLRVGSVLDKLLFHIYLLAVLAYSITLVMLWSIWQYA

[7] = Aqueous solubility at pH 3 to […]; assay type: physicochemical
[8] = Permeability in parallel artificial membrane; assay type: ADME; conditions: PAMPA; read-out: permeability
Method in brief: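 Parallel artificial membrane permeability assay (PAMPA); permeability reported in cm/s; triplicate determinations, standard error <20%.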

[9] = Metabolic stability in monkey liver microsomes; assay type: ADME, Macaca mulatta, Microsome; conditions: rhesus monkey
[10] = AUC in rat at 1 mg/kg, iv; assay type: ADME, organism-based; design: dose 1 mg/kg, route intravenous; conditions: plasma
[11] = AUC in dog at 1 mg/kg, iv; assay type: ADME, organism-based, Canis lupus familiaris; design: dose 1 mg/kg, route intravenous; conditions: plasma
[12] = Cmax in dog at 5 mg/kg, po; assay type: ADME, organism-based, Canis lupus familiaris; design: dose 5 mg/kg, route oral; conditions: in vivo
[13] = Tmax in rat at 10 mg/kg, po; assay type: ADME, organism-based; design: dose 10 mg/kg, route oral; conditions: in vivo
[14] = Half life in rat at 10 mg/kg, po; assay type: ADME, organism-based; design: dose 10 mg/kg, route oral; conditions: in vivo
[15] = Half life in dog at 5 mg/kg, po; assay type: ADME, organism-based, Canis lupus familiaris; design: dose 5 mg/kg, route oral; conditions: in vivo
[16] = Clearance in rat at 1 mg/kg, iv; assay type: ADME, organism-based; design: dose 1 mg/kg, route intravenous; conditions: in vivo
[17] = Clearance in dog at 1 mg/kg, iv; assay type: ADME, organism-based, Canis lupus familiaris; design: dose 1 mg/kg, route intravenous; conditions: in vivo
[18] = test system: Rattus norvegicus; experiment: Increase in GABA level in rat frontal cortex at 10 mg/kg, sc; assay type: functional, organism-based; design: dose 10 mg/kg
Method in brief: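 Frontal cortex extracellular GABA, glutamate and norepinephrine measured in rats after 10 mg/kg sc; in antagonist tests, 5-HT₆ antagonist 10 mg/kg sc given before agonist; comparison with vehicle, significance P < 0.05.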

[19] = Ratio of drug level in brain to plasma in Sprague-Dawley rat at 3 mg/kg, ip after 0.25 hr; assay type: ADME, organism-based; design: dose 3 mg/kg, route intraperitoneal; conditions: read-out: BPR
Method in brief: (§2)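 Rats given a single dose, 3 mg/kg ip or 100 mg/kg oral; drug concentrations measured in plasma and brain at timed points after dosing; brain/plasma concentration ratio calculated.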

[20] = Ratio of drug level in brain to plasma in Sprague-Dawley rat at 3 mg/kg, ip after 0.5 hr; assay type: ADME, organism-based; design: dose 3 mg/kg, route intraperitoneal; conditions: read-out: BPR; method in brief: as §2
[21] = Ratio of drug level in brain to plasma in Sprague-Dawley rat at 3 mg/kg, ip after 1 hr; assay type: ADME, organism-based; design: dose 3 mg/kg, route intraperitoneal; conditions: read-out: BPR; method in brief: as §2
[22] = Drug level in Sprague-Dawley rat brain at 100 mg/kg, po after 0.25 hr; assay type: ADME, organism-based; design: dose 100 mg/kg, route oral; conditions: read-out: Drug uptake; method in brief: as §1
[23] = Drug level in Sprague-Dawley rat brain at 100 mg/kg, po after 1 hr; assay type: ADME, organism-based; design: dose 100 mg/kg, route oral; conditions: read-out: Drug uptake; method in brief: as §1
[24] = Ratio of drug level in brain to plasma in Sprague-Dawley rat at 100 mg/kg, po after 0.25 hr; assay type: ADME, organism-based; design: dose 100 mg/kg, route oral; conditions: read-out: BPR; method in brief: as §2
[25] = Ratio of drug level in brain to plasma in Sprague-Dawley rat at 100 mg/kg, po after 0.5 hr; assay type: ADME, organism-based; design: dose 100 mg/kg, route oral; conditions: read-out: BPR; method in brief: as §2
[26] = Ratio of drug level in brain to plasma in Sprague-Dawley rat at 100 mg/kg, po after 4 hrs; assay type: ADME, organism-based; design: dose 100 mg/kg, route oral; conditions: read-out: BPR; method in brief: as §2

Sequence of 5-hydroxytryptamine receptor 2B (P41595 whole entry): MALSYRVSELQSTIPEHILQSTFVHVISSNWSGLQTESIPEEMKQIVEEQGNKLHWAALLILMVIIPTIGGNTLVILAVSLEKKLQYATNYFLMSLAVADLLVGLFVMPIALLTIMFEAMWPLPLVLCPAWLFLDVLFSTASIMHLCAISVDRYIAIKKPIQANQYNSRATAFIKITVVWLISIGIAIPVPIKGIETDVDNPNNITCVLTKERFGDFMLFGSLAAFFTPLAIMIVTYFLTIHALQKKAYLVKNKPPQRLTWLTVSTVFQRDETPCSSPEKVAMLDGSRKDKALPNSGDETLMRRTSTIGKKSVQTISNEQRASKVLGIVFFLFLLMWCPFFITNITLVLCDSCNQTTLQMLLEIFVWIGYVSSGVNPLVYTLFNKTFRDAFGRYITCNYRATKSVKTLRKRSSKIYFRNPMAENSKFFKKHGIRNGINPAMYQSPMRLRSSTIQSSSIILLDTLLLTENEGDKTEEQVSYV
Sequence of Beta-2 adrenergic receptor (Homo sapiens) (P07550 whole entry, looked up): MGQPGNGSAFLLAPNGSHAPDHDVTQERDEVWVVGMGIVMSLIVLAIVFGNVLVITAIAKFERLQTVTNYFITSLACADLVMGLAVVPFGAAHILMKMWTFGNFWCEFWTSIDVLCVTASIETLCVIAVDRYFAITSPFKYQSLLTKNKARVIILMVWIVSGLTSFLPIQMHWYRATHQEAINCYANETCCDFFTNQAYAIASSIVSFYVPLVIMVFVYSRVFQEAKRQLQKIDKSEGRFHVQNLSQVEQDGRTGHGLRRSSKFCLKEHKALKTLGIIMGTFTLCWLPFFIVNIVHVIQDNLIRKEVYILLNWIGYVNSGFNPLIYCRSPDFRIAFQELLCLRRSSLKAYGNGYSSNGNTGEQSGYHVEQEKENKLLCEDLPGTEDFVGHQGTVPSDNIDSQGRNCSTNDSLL
Sequence of 5-hydroxytryptamine receptor 7 (P34969 whole entry): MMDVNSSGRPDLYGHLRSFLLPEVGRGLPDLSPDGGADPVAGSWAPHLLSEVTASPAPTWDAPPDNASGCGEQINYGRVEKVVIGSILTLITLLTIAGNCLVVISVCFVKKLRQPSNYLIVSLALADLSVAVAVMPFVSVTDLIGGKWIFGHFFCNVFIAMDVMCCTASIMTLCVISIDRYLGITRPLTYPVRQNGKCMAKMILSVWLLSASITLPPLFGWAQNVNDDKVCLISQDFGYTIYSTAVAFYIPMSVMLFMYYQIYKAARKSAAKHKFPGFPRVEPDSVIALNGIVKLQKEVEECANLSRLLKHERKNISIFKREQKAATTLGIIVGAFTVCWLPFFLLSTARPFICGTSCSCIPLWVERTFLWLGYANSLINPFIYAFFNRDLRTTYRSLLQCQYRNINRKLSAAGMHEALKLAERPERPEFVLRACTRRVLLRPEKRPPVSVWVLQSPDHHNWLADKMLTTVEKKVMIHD

SMILES: NCCc1cn(S(=O)(=O)c2c(Cl)nc3sccn23)c2ccccc12
- Activity [1]: < 50%
- concentration at 0.25 h [2]: 91.3 ng/mL
- concentration at 2 h [3]: 3.2 ng/mL
- Ki [4]: 458 nM
- Ki [5]: 679 nM
- inhibition [6]: < 50%
- solubility [7]: > 10000 µg/mL
- Papp [8]: 13.6 ×10⁻⁶ cm/s
- half-life [9]: 6.4 min
- AUC [10]: 140 ng·h/mL
- AUC [11]: 520 ng·h/mL
- Cmax [12]: 130 ng/mL
- Tmax [13]: 1.7 h
- half-life [14]: 3.1 h
- half-life [15]: 6.6 h
- clearance [16]: 123 mL/min/kg
- clearance [17]: 30 mL/min/kg
- Activity [18]: Active
- Kp at 0.25 h [19]: 0.09
- Kp at 0.5 h [20]: 0.17
- Kp at 1 h [21]: 0.68
- concentration at 0.25 h [22]: 12.5 ng/mL
- concentration at 1 h [23]: 45.1 ng/mL
- Kp at 0.25 h [24]: 0.1
- Kp at 0.5 h [25]: 0.55
- Kp at 4 h [26]: 0.26
